As a reminder, the IC50 is the midpoint of a concentration-inhibition curve. High values mean lower potency, low ones higher potency.

For test [1], the target named is T1, Polyunsaturated fatty acid lipoxygenase ALOX15B (Rattus norvegicus, UniProt Q8K4F2).
T1 sequence (Q8K4F2 whole entry): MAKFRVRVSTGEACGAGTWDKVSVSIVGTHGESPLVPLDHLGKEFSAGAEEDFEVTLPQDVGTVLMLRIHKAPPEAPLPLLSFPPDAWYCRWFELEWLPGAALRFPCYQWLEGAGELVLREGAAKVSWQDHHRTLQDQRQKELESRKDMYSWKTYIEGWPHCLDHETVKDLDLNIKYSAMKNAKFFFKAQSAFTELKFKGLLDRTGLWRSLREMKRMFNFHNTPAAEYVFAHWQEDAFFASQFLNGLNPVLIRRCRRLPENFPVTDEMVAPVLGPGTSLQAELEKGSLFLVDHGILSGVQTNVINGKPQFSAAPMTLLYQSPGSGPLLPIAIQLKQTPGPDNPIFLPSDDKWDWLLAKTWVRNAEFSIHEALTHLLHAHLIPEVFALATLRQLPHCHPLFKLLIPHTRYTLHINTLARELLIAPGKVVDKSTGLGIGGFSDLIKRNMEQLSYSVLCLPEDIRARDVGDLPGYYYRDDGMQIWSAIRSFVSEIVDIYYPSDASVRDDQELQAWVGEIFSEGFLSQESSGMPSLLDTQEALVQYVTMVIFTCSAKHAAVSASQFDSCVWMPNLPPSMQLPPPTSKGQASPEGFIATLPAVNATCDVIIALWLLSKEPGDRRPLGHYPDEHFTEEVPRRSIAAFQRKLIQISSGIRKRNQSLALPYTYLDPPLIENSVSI
Kind of test: Inhibitory activity against 15-lipoxygenase in rat polymorphonuclear leukocytes. The class given is cell-based. The gist of the method: (§1)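 Heparinized rat blood; PMNLs isolated by Ficoll/Hypaque gradient and hypotonic hemolysis, washed thrice in Hanks' solution, resuspended at 2 × 10^7 cells/mL in 1/15 M phosphate buffer pH 8.2 (>94% neutrophils, <1% platelets). Cells sonicated at 4 °C, given 1 mM CaCl2, incubated with [14C]arachidonic acid (0.2 µCi) 20 min at 37 °C; stopped by HCl acidification to pH 3.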

Test [2] addresses 12-lipoxygenase (Rattus norvegicus, UniProt F1LQ70). Put plainly: Inhibitory activity against 12-lipoxygenase in rat platelet rich plasma. The test is classed as cell-free.
The target in test [3] is T2, Polyunsaturated fatty acid 5-lipoxygenase (Rattus norvegicus, UniProt P12527).
T2 sequence (P12527 whole entry): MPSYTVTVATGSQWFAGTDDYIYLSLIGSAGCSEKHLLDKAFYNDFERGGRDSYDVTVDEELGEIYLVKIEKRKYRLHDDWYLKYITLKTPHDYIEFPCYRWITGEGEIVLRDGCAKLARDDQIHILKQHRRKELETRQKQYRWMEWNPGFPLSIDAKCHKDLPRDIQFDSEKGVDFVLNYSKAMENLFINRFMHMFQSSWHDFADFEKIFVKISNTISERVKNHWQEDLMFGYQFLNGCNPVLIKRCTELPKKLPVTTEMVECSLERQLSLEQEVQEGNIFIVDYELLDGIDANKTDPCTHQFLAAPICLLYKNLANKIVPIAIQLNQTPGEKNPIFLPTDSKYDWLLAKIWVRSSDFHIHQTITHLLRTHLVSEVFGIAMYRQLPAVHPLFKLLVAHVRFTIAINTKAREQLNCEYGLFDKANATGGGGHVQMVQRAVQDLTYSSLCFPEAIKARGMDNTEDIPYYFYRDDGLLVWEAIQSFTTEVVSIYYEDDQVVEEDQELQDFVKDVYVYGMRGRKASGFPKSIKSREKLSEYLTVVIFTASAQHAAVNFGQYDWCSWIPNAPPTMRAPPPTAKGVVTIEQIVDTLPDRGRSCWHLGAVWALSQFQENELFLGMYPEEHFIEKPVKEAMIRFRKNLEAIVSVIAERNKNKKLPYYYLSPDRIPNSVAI
Put plainly: Inhibitory activity against 5-lipoxygenase in rat polymorphonuclear leukocytes. The class given is cell-based. The gist of the method:
as §1

12-lipoxygenase, sequence (F1LQ70 whole entry, looked up): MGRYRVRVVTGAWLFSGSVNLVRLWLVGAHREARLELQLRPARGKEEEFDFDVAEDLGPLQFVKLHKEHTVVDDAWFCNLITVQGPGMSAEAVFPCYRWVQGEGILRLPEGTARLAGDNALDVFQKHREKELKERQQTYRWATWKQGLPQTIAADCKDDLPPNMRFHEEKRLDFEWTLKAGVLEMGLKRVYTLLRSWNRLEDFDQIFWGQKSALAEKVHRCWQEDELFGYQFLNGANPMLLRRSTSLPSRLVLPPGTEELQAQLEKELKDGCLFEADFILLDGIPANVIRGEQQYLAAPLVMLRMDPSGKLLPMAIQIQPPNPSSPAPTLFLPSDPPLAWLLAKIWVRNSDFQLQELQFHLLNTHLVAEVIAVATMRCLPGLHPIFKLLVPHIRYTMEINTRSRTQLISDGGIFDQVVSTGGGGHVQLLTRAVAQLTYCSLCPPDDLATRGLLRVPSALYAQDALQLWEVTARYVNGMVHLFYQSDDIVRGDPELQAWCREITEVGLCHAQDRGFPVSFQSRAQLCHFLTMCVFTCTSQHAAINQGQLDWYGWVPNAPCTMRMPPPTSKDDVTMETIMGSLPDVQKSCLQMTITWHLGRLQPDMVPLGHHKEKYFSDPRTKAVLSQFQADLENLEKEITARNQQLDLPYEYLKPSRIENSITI

On to `CCOC(=O)/C(C#N)=C/c1ccc(O)c(O)c1`, for which the IC50 in test [1] is 330 nM; in test [2] it was 33 nM; in test [3], more than 10000 nM.
Take `N#C/C(=C\c1ccc(O)c(O)c1)C(=O)OCCCc1cccnc1`: the IC50 in test [1] is 3930 nM; in test [2], 470 nM; in test [3] it was more than 10000 nM.
Take `N#C/C(=C\c1ccc(O)c(O)c1)C(=O)OCCCc1ccccc1`: the IC50 in test [1] is 1400 nM; in test [2] it was 53 nM; in test [3], 160 nM.
With `N#C/C(=C\c1ccc(O)c(O)c1)C(=O)OCCc1cccs1`, the concentration for half-maximal inhibition (IC50) is 500 nM in test [1], 13 nM in test [2] and 90 nM in test [3].
Turning to `N#C/C(=C\c1ccc(O)c(O)c1)C(=O)OCCCCCCCCn1ccnc1`, the half-inhibitory concentration (IC50) was more than 10000 nM in test [1], 180 nM in test [2] and more than 10000 nM in test [3].
`N#C/C(=C\c1ccc(O)c(O)c1)C(=O)OCCc1ccccc1`: the IC50 in test [1] was found to be 430 nM; in test [2] it was 51 nM; in test [3] it was 160 nM.
The like results for `N#C/C(=C\c1ccc(O)c(O)c1)C(=O)OCCCCc1ccccc1` were, in that order, 3590 nM, 470 nM and 220 nM.
Consider `COc1ccccc1CCOC(=O)/C(C#N)=C/c1ccc(O)c(O)c1`, for which the concentration for half-maximal inhibition (IC50) stood at 1620 nM in test [1], 64 nM in test [2] and 140 nM in test [3].
For the compound `O=c1cc(-c2ccccc2)oc2cc(O)c(O)c(O)c12` [BAICALEIN], the IC50 was 260 nM in test [1] and 15 nM in test [2].
Take `N#C/C(=C\c1ccc(O)c(O)c1)C(=O)OC/C=C/c1ccccc1`: the half-inhibitory concentration (IC50) in test [1] was found to be 3330 nM; in test [2], 63 nM; in test [3] it was 1890 nM.

Values taken from ChEMBL document CHEMBL1125679, “Novel caffeic acid derivatives: extremely potent inhibitors of 12-lipoxygenase” (J Med Chem, 1991).
